The experiment relates to Mycobacterium tuberculosis. Kind of experiment: Antimicrobial activity against Mycobacterium tuberculosis H37Rv after 28 days by agar dilution method. To be noted: 672 h. It counts as functional. An outline of the steps:
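Agar dilution on Middlebrook 7H11 with OADC supplement. Compound serially diluted into the agar, […]. H37Rv inoculum from fresh 7H11 slants, set to 1 mg/mL wet weight in 0.05% Tween 80 saline, diluted 10^2 to about 10^7 cfu/mL; 5 µL spotted per tube. Incubated at 37 C, read at 28 days. MIC = lowest concentration giving complete growth inhibition.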
(In general: Agar dilution tests growth on a series of plates holding different concentrations.)

Structures are written as SMILES. ≈ marks a conversion by molar mass, not a printed value.

Consider 22 compounds from ChEMBL document CHEMBL1795210, “Synthesis and screening of (E)-1-(β-D-galactopyranosyl)-4-(aryl)but-3-ene-2-one against Mycobacterium tuberculosis” (2011).

The MIC is the least concentration at which growth counts as inhibited. Read a low MIC as inhibition by little substance.

Take `COc1cc(OC)c(/C=C/C(=O)C[C@@H]2O[C@H](CO)[C@H](O)[C@H](O)[C@H]2O)c(OC)c1`: 6.25 µg/mL (≈ 15.7 µM) was the least that counted as inhibitory (MIC). Turning to `O=C(/C=C/c1cc(C(F)(F)F)ccc1C(F)(F)F)C[C@@H]1O[C@H](CO)[C@H](O)[C@H](O)[C@H]1O`, it took 12.5 µg/mL (≈ 28.1 µM) to inhibit growth (MIC).

`O=C(/C=C/c1ccc(C(=O)O)cc1)C[C@@H]1O[C@H](CO)[C@H](O)[C@H](O)[C@H]1O` had an MIC of 1.56 µg/mL (≈ 4.43 µM). The compound `COc1cc(/C=C/C(=O)C[C@@H]2O[C@H](CO)[C@H](O)[C@H](O)[C@H]2O)cc(OC)c1OC` yielded an MIC of 6.25 µg/mL (≈ 15.7 µM). Against the preceding compound, the MIC is about 4-fold higher. Consider `COc1ccc(-c2ccc(/C=C/C(=O)C[C@@H]3O[C@H](CO)[C@H](O)[C@H](O)[C@H]3O)o2)cc1Cl`, for which the MIC stood at 3.13 µg/mL (≈ 7.13 µM). Compared with the last compound, the MIC is about 2-fold lower. `CN(C)c1ccc(/C=C/C(=O)C[C@@H]2O[C@H](CO)[C@H](O)[C@H](O)[C@H]2O)cc1` came in with an MIC of 1.56 µg/mL (≈ 4.44 µM).

Consider `CC[C@@H](CO)NCCN[C@@H](CC)CO` [ETHAMBUTOL], for which the lowest concentration to inhibit growth (MIC) was 1.56 µg/mL (≈ 7.64 µM). As for `O=C(/C=C/c1ccc(-c2ccc(Cl)cc2[N+](=O)[O-])o1)C[C@@H]1O[C@H](CO)[C@H](O)[C@H](O)[C@H]1O`, the MIC is > 12.5 µg/mL. Under `O=C(/C=C/c1cnc2ccccc2c1)C[C@@H]1O[C@H](CO)[C@H](O)[C@H](O)[C@H]1O` stands 6.25 µg/mL (≈ 17.4 µM). Compound `COc1c(O)cc(/C=C/C(=O)C[C@@H]2O[C@H](CO)[C@H](O)[C@H](O)[C@H]2O)cc1[N+](=O)[O-]` gave an MIC of 1.56 µg/mL (≈ 3.91 µM).

In turn, `O=C(/C=C/c1ccc2c(c1)OCO2)C[C@@H]1O[C@H](CO)[C@H](O)[C@H](O)[C@H]1O` showed an MIC of 1.56 µg/mL (≈ 4.43 µM). For the compound `C=Cc1cccc(/C=C/C(=O)C[C@@H]2O[C@H](CO)[C@H](O)[C@H](O)[C@H]2O)c1`, the MIC came to 3.13 µg/mL (≈ 9.36 µM). Against the preceding compound, the MIC is about 2-fold higher.

In turn, `CO[C@H]1/C=C/O[C@@]2(C)Oc3c(C)c(O)c4c(O)c(c(/C=N/N5CCN(C)CC5)c(O)c4c3C2=O)NC(=O)/C(C)=C\C=C\[C@H](C)[C@H](O)[C@@H](C)[C@@H](O)[C@@H](C)[C@H](OC(C)=O)[C@@H]1C` [RIFAMPIN] displayed an MIC of 0.1 µg/mL (≈ 0.122 µM). For `O=C(/C=C/c1ccc(-c2ccccc2[N+](=O)[O-])o1)C[C@@H]1O[C@H](CO)[C@H](O)[C@H](O)[C@H]1O`, the minimum inhibitory concentration (MIC) was > 12.5 µg/mL. Take `O=C(/C=C/c1ccc(-c2ccccc2)cc1)C[C@@H]1O[C@H](CO)[C@H](O)[C@H](O)[C@H]1O`: 6.25 µg/mL (≈ 16.3 µM) was the least that counted as inhibitory (MIC). On to `COc1ccc(/C=C/C(=O)C[C@@H]2O[C@H](CO)[C@H](O)[C@H](O)[C@H]2O)cc1Br`, for which the MIC is > 12.5 µg/mL. For `C#Cc1ccccc1/C=C/C(=O)C[C@@H]1O[C@H](CO)[C@H](O)[C@H](O)[C@H]1O`, the minimum inhibitory concentration (MIC) is > 12.5 µg/mL.

Regarding `O=C(/C=C/c1ccc2cccc(O)c2n1)C[C@@H]1O[C@H](CO)[C@H](O)[C@H](O)[C@H]1O`, the MIC amounted to 3.13 µg/mL (≈ 8.34 µM).

For `NNC(=O)c1ccncc1` [ISONIAZID], the MIC amounted to 0.05 µg/mL (≈ 0.365 µM). Compound `O=C(/C=C/c1ccc2ccccc2n1)C[C@@H]1O[C@H](CO)[C@H](O)[C@H](O)[C@H]1O` gave an MIC of 3.13 µg/mL (≈ 8.71 µM). Under `O=C(/C=C/c1ccc(CO)o1)C[C@@H]1O[C@H](CO)[C@H](O)[C@H](O)[C@H]1O` stands 1.56 µg/mL (≈ 4.75 µM); under `O=C(/C=C/c1ccc(N(CCO)CCO)cc1)C[C@@H]1O[C@H](CO)[C@H](O)[C@H](O)[C@H]1O`, 6.25 µg/mL (≈ 15.2 µM).
